# Measurements collected from several papers.
# Lines come from different studies, so protocols differ.
# Target: Mitogen-activated protein kinase 1 (MAPK1, Homo sapiens, UniProt P28482)
SMILES,test,conditions,remaining binding [%]
FC(F)(F)Oc1cccc(-c2cnc3ccc(-c4ccncc4)nn23)c1,"cell-free assay, competition with immobilised ligand",5 µM,100
O=C(NCC1CCOCC1)c1n[nH]cc1NC(=O)c1c(F)cccc1F,"binding, competition with immobilised ligand",1 µM,87
C[C@H](c1cccc(C#N)c1)n1cc(Cl)cc(C(N)=O)c1=N,"cell-free assay, competition with immobilised ligand",1 µM,93
O=C(c1ccc(Nc2nccc(-c3cc4ccccc4s3)n2)cc1)N1CCC(N2CCCC2)CC1,"binding, competition with immobilised ligand",1 µM,100
CN(C)c1nccc(-c2cnn3ncccc23)n1,binding,1 µM,100
CCCOc1ccc([C@H]2[C@H](C(=O)O)[C@@H](c3ccc4c(c3)OCO4)CN2CC(=O)Nc2c(CC)cccc2CC)cc1,"cell-free assay, competition with immobilised ligand",1 µM,100
O=C(c1ccc(Nc2ncc(Cl)c(-c3cc4ccccc4s3)n2)cc1)N1CCC(N2CCCC2)CC1,"binding, competition with immobilised ligand",1 µM,100
CCCCN(CCCC)C(=O)CN1C[C@@H](c2cc(OC)c3c(c2)OCO3)[C@H](C(=O)O)[C@H]1CC(C)(C)CCC,"cell-free assay, competition with immobilised ligand",1 µM,82.1
C[C@@H](c1ccc(-n2cnc3c(N)ncnc32)cc1)N1CCc2nn(C)c(Cc3ccccc3)c2C1=O,"binding, competition with immobilised ligand",0.1 µM,91
CNC(=O)[C@@H]1CC[C@@H](n2c(-c3ccc4cnccc4c3)nc3ccc(C(=O)NCc4cccc(C(N)=O)c4)cc32)C1,"binding, competition with immobilised ligand",1 µM,91
O=C(NCCCN1CCOCC1)c1ccc(Nc2nccc(-c3cc4ccccc4s3)n2)cc1,"binding, competition with immobilised ligand",1 µM,89
CN(C)c1nccc(-c2cnc3ncccn23)n1,binding,1 µM,81
FC(F)(F)c1ccc2c(c1)nc(-c1cccnc1)n2C1CC1,"cell-free assay, competition with immobilised ligand",1 µM,100
c1cncc(-c2cccc(Nc3nccc(NC4CCCCC4)n3)c2)c1,"binding, competition with immobilised ligand",10 µM,92
C[C@@H]1CCN(c2nccc(-c3cnn4ncccc34)n2)C1,binding,1 µM,88
CCN1CCN(Cc2ccc(C(=O)Nc3ccc(C)c(Oc4ccc5c(c4)CC(=O)N5)c3)cc2C(F)(F)F)CC1,"binding, competition with immobilised ligand",1 µM,100
CN(C)c1ncc(F)c(-c2cnn3ncccc23)n1,binding,1 µM,82
Cn1nc(C(F)(F)F)cc1-c1cnc(N2CCc3cc(S(=O)(=O)Nc4c(F)cc(Cl)cc4F)cc(N4CCCC4=O)c32)nc1,"cell-free assay, competition with immobilised ligand",1 µM,100
Cc1cnn2ncc(-c3ccnc(N(C)C)n3)c2c1,binding,1 µM,100
Cn1nc(C(=O)NCc2ccc(C(=O)O)cc2)cc1-c1ccc2[nH]ccc2c1,"cell-free assay, competition with immobilised ligand",0.1 µM,94
N[C@H]1CCN(c2nccc(-c3cnn4ncccc34)n2)C1,binding,1 µM,100
COc1cnc(Nc2cccc(S(N)(=O)=O)c2)nc1N1CCN(c2ccccc2)C(=O)C1,"binding, competition with immobilised ligand",1 µM,100
